# Assay results collected from several papers.
# Lines come from different studies, so protocols differ.
SMILES,test system,conditions,quantity,result
CCN(CC)CCCC[C@H](NC(=O)[C@H](CC(C)C)NC(=O)[C@H](C)NC(=O)[C@H](Cc1ccccc1)NC(=O)c1ccc(C(C)(C)C)cc1)C(=O)N[C@@H](CO)C(=O)OC,"male Swiss mouse, blood","intravenous, 3 mg/kg",AUC(0-inf),1890 ng·h/mL
Cc1cc(C)nc(Nc2ncc(C(=O)NCCc3c(C)[nH]c4ccccc34)cn2)c1,"C57BL/6 mouse, plasma","intraperitoneal, 8.8 mg/kg",AUC(0-inf),1050 ng·h/mL
CCC[C@@](N)(CO)CCc1ccc(OCCCCCC(C)C)cc1,"mouse, plasma","oral, 50 mg/kg",AUC(0-t),5.02 µM·h
Cc1ncc2n1-c1ccc(Cl)cc1C(c1ccccc1F)=NC2,"mouse, plasma","intravenous, 0.3 mg/kg",AUC(0-inf),0.15 µM·h
CN1CCCCC1Cn1cc(C(=O)c2cc([N+](=O)[O-])ccc2I)c2ccccc21 (racemic),"mouse, plasma","intravenous, 25 mg/kg",AUC,5830 ng·h/mL
NCC(=O)Nc1ccc(-n2nc(C(F)(F)F)cc2-c2ccc3c(ccc4ccccc43)c2)cc1,"mouse, plasma","oral, 80 mg/kg, single dose",AUC(0-inf),81800 ng·h/mL
CN[C@H](CC(C)C)C(=O)N[C@H]1C(=O)N[C@@H](CC(N)=O)C(=O)N[C@H]2C(=O)NC3C(=O)N[C@H](C(=O)N[C@H](C(=O)NCCC[N+](C)(C)C)c4cc(O)cc(O)c4-c4cc3ccc4O)[C@H](O)c3ccc(c(Cl)c3)Oc3cc2cc(c3OC2OC(CO)C(O)[C@H](O)[C@@H]2O[C@H]2CC(C)(NCc3ccc(-c4ccc(Cl)cc4)cc3)[C@H](O)[C@H](C)O2)Oc2ccc(cc2Cl)[C@H]1O (some centres unmarked),"mouse, plasma","intravenous, 50 mg/kg",AUC,430000 ng·h/mL
C[C@]12CC[C@H](n3ccnc3)CC1=CC[C@@H]1[C@@H]2CC[C@]2(C)C(n3cnc4ccccc43)=CC[C@@H]12.Cl.Cl,"male CD-1 mouse, plasma","oral, 10 mg/kg",AUC(0-t),32500 ng·h/mL
